Measurements reported in ChEMBL document CHEMBL4145654, “Structure-Based Discovery of CF53 as a Potent and Orally Bioavailable Bromodomain and Extra-Terminal (BET) Bromodomain Inhibitor” (J Med Chem, 2018).

Key:
[1] = target: Bromodomain-containing protein 4 (Homo sapiens, UniProt O60885); assay: Inhibition of FAM-labeled ZBA248 binding to recombinant human BRD4 bromodomain 1 (44 to 168 residues) expressed in Rosetta2 Escherichia coli DE3 cells after 30 mins by fluorescence polarization assay
Procedure, shortened: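 Recombinant human BRD4 BD1 (residues 44−168) in a fluorescence polarization competitive binding assay, run as described in earlier work.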

MOLM-13 = assay: Growth inhibition of human MOLM13 cells after 4 days by WST-8 assay; type: functional, cell-based; conditions: MOLM-13, 96 h
Procedure, shortened: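 Leukemia cells, used within 3 months of thaw, were seeded at 10 000 cells/well and exposed to serially diluted compound in culture medium for 4 days. WST-8 reagent was added at 10% (v/v) final for 1−3 h, and absorbance was read at 450 nm. Readings were normalized to DMSO-treated cells, and the IC50 was fitted by nonlinear regression.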

MDA-MB-231 [2] = assay: Growth inhibition of human MDA-MB-231 cells after 4 days by WST-8 assay; type: functional, cell-based; conditions: MDA-MB-231, 96 h
Procedure, shortened: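 Cells used within 3 months of thaw. Breast cancer cells seeded at 3000 cells/well, then serially diluted compound added, cultured 4 days. Growth read by WST-8 (10% v/v final, 1−3 h, 450 nm). Readings normalized to DMSO-treated cells. IC50 by nonlinear regression.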

[3] = Plasma concentration in SCID mouse xenografted with human MDA-MB-231 cells at 50 mg/kg administered via oral gavage measured after 1 hr; type: ADME, organism-based
Procedure, shortened: (§1)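 Limited PK in SCID mice bearing MDA-MB-231 tumors, 50 mg/kg given by oral gavage. Plasma and tumor tissue drug levels measured at two time points per compound. Values are the mean of two mice/tumors per time point.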

[4] = Drug uptake in tumor of SCID mouse xenografted with human MDA-MB-231 cells at 50 mg/kg administered via oral gavage measured after 1 hr; type: ADME, organism-based, Neoplasm; conditions: read-out: Drug uptake; procedure, shortened: as §1
[5] = Plasma concentration in SCID mouse xenografted with human MDA-MB-231 cells at 50 mg/kg administered via oral gavage measured after 6 hrs; type: ADME, organism-based
Procedure, shortened: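 SCID mice carrying MDA-MB-231 tumors dosed orally at 50 mg/kg. Plasma drug level determined by LC-MS/MS (positive-ion MRM, C18 column, formic acid/acetonitrile gradient). Value is the mean from two mice per time point.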

[6] = Drug uptake in tumor of SCID mouse xenografted with human MDA-MB-231 cells at 50 mg/kg administered via oral gavage measured after 6 hrs; type: ADME, organism-based, Neoplasm; conditions: read-out: Drug uptake; procedure, shortened: as §1
[7] = Plasma concentration in SCID mouse xenografted with human MDA-MB-231 cells at 50 mg/kg administered via oral gavage measured after 0.5 hrs; type: ADME, organism-based; procedure, shortened: as §1
[8] = Drug uptake in tumor of SCID mouse xenografted with human MDA-MB-231 cells at 50 mg/kg administered via oral gavage measured after 0.5 hrs; type: ADME, organism-based, Neoplasm; conditions: read-out: Drug uptake; procedure, shortened: as §1
RS4-11 = assay: Antitumor activity against human RS4:11 cells xenografted in SCID mouse assessed as tumor growth inhibition at 50 mg/kg administered via oral gavage measured on day 35; type: functional; conditions: RS4-11, po, 840 h, read-out: TGI
Procedure, shortened: (§2)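 Each SCID mouse received a single dorsal subcutaneous tumor of 5 × 10⁶ RS4;11 or MDA-MB-231 cells in 50% Matrigel. At about 100 mm3, mice were randomised to treatment or vehicle control groups. Dosing was by oral gavage at the stated schedules. Tumor volume was L × W²/2, and body weight was tracked. TGI versus vehicle at end of treatment was tested by unpaired two-tailed t-test.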

MDA-MB-231 [9] = assay: Antitumor activity against human MDA-MB-231 cells xenografted in SCID mouse assessed as tumor growth inhibition at 50 mg/kg administered via oral gavage measured on day 44; type: functional; conditions: MDA-MB-231, po, 1056 h, read-out: TGI; procedure, shortened: as §2

IC50 [1]	Ki [1]	IC50 (MOLM-13)	IC50 (MDA-MB-231 [2])	Compound	also measured
16.8 nM	3.4 nM	15.4 nM	26.3 nM	CCn1nc(C)cc1Nc1nc(C)nc2[nH]c3cc(-c4c(C)noc4C)c(OC)cc3c12	–
24.9 nM	6.3 nM	30.7 nM	81.1 nM	COc1cc2c(cc1-c1c(C)noc1C)[nH]c1nc(C)nc(Nc3cc(C)n(C)n3)c12	–
10.5 nM	1.2 nM	23 nM	23.5 nM	COc1cc2c(cc1-c1c(C)noc1C)[nH]c1nc(C)nc(Nc3cc(C(C)(C)C)nn3C)c12	concentration at 1 h [3]: 923 ng/mL; concentration at 1 h [4]: 305 ng/g; concentration at 6 h [5]: 458 ng/mL; concentration at 6 h [6]: 268 ng/g
15.8 nM	3.1 nM	56 nM	156 nM	COc1cc2c(cc1-c1c(C)noc1C)[nH]c1nc(C)nc(Nc3cc(C(F)(F)F)nn3C)c12	–
4.4 nM	< 1 nM	10.6 nM	13.9 nM	COc1cc2c(cc1-c1c(C)noc1C)[nH]c1nc(C)nc(Nc3cc(C)nn3C(C)(C)C)c12	concentration at 0.5 h [7]: 3680 ng/mL; concentration at 6 h [5]: 127 ng/mL; concentration at 0.5 h [8]: 5230 ng/g; concentration at 6 h [6]: 621 ng/g
12.8 nM	2 nM	26.6 nM	63.2 nM	COc1cc2c(cc1-c1c(C)noc1C)[nH]c1nc(C)nc(Nc3cc(C4CCC4)nn3C)c12	–
14.3 nM	2.6 nM	38.8 nM	26 nM	COc1cc2c(cc1-c1c(C)noc1C)[nH]c1nc(C)nc(Nc3cc(C)nn3C3CCC3)c12	–
9.4 nM	0.8 nM	10.3 nM	55.1 nM	COc1cc2c(cc1-c1c(C)noc1C)[nH]c1nc(C)nc(Nc3cc(C)nn3C)c12	–
196 nM	66.5 nM	–	–	COc1ccc2c(Nc3nc(C)nc4[nH]c5cc(-c6c(C)noc6C)c(OC)cc5c34)nn(C)c2c1	–
–	< 1 nM	11.7 nM	26 nM	COc1cc2c(cc1-c1c(C)noc1C)[nH]c1nc(C)nc(Nc3cc(C(C)C)nn3C)c12	concentration at 1 h [3]: 6240 ng/mL; concentration at 1 h [4]: 736 ng/g; concentration at 6 h [5]: 1870 ng/mL; concentration at 6 h [6]: 166 ng/g
13.8 nM	2.4 nM	75 nM	164 nM	COc1cc2c(cc1-c1c(C)noc1C)[nH]c1nc(C)nc(Nc3cc(C(C)(C)C(F)(F)F)nn3C)c12	–
–	0.5 nM	5 nM	29.6 nM	COc1cc2c(cc1-c1c(C)noc1C)[nH]c1nc(C)nc(Nc3cc(C)nn3C(C)C)c12	–
87.6 nM	28.4 nM	–	–	COc1cc2c(cc1-c1c(C)noc1C)[nH]c1nc(C)nc(Nc3nn(C)c4cc(F)ccc34)c12	–

Further lines, the molecule ahead of its results:

Compound	IC50 [1]	Ki [1]	IC50 (MOLM-13)	IC50 (MDA-MB-231 [2])	also measured
COc1cc2c(cc1-c1c(C)noc1C)[nH]c1nc(C)nc(Nc3nn(CCO)c4ccccc34)c12	9.8 nM	1 nM	–	–	–
COc1cc2c(cc1-c1c(C)noc1C)[nH]c1nc(C)nc(Nc3nn(C)c4cccc(F)c34)c12	–	21.5 nM	–	–	–
COc1cc2c(cc1-c1c(C)noc1C)[nH]c1nc(C)nc(Nc3cc(C)nn3C3CCCC3)c12	4 nM	< 1 nM	17.7 nM	25 nM	–
COc1cc2c(cc1-c1c(C)noc1C)[nH]c1nc(C)nc(Nc3c4c(nn3C)CCC4)c12	5.5 nM	< 1 nM	5 nM	67 nM	concentration at 1 h [3]: 4880 ng/mL; concentration at 1 h [4]: 1510 ng/g; concentration at 6 h [5]: 1580 ng/mL; concentration at 6 h [6]: 600 ng/g
COc1cc2c(cc1-c1c(C)noc1C)[nH]c1nc(C)nc(Nc3nn(C)c4c3CCCC4)c12	–	< 1 nM	41.9 nM	58.3 nM	–
COc1cc2c(cc1-c1c(C)noc1C)[nH]c1nc(C)nc(Nc3nn(C)c4ccncc34)c12	228 nM	77.9 nM	–	–	–
COc1cc2c(cc1-c1c(C)noc1C)[nH]c1nc(C)nc(Nc3nn(C)c4ncccc34)c12	20.8 nM	4.9 nM	–	–	–
COc1cc2c(cc1-c1c(C)noc1C)[nH]c1nc(C)nc(Nc3nn(C)c4c(F)cccc34)c12	95.2 nM	31 nM	–	–	–
COc1cc2c(cc1-c1c(C)noc1C)[nH]c1nc(C)nc(Nc3nn(C)c4ccc(F)cc34)c12	–	16.7 nM	–	–	–
Cc1sc2c(c1C)C(c1ccc(Cl)cc1)=N[C@@H](CC(=O)Nc1ccc(O)cc1)c1nnc(C)n1-2 [BIRABRESIB]	–	–	–	–	inhibition in vivo at 50 mg/kg (RS4-11): 33%; inhibition in vivo at 50 mg/kg (MDA-MB-231 [9]): 21%
COc1cc2c(cc1-c1c(C)noc1C)[nH]c1nc(C)nc(Nc3nn(C)c4ccccc34)c12	9.1 nM	0.7 nM	–	–	–
COc1cc2c(cc1-c1c(C)noc1C)[nH]c1nc(C)nc(Nc3n[nH]c4ccccc34)c12	11.8 nM	1.7 nM	–	–	–
COc1cc2c(cc1-c1c(C)noc1C)[nH]c1nc(C)nc(Nc3c4c(nn3C)CCCC4)c12	4.9 nM	< 1 nM	11.3 nM	17.5 nM	concentration at 1 h [3]: 2980 ng/mL; concentration at 1 h [4]: 466 ng/g; concentration at 6 h [5]: 1150 ng/mL; concentration at 6 h [6]: 132 ng/g
COc1cc2c(cc1-c1c(C)noc1C)[nH]c1nc(C)nc(Nc3c(C)c(C4CC4)nn3C)c12	51.7 nM	15.8 nM	201 nM	319 nM	–
COc1cc2c(cc1-c1c(C)noc1C)[nH]c1nc(C)nc(Nc3nn(C)c4cccnc34)c12	229 nM	78 nM	–	–	–
